Laboratory results: ChEMBL document CHEMBL1156853, “Structure-function relationships and crystal structures of the vitamin D receptor bound 2 alpha-methyl-(20S,23S)- and 2 alpha-methyl-(20S,23R)-epoxymethano-1 alpha,25-dihydroxyvitamin D3” (J Med Chem, 2010)
Active and inactive are the calls of the source. The rule behind the calls is not given here.

How the values were obtained:
[1] = tested on: HL-60; assay: Antiproliferative activity against human HL60 cells at 0.1 nM after 96 hrs; assay type: functional, cell-based
Method in brief: (§1)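 HL60 cells grown in RPMI with 10% fetal calf serum at 37 °C without CO2. Plated at 4 × 10^5 cells/mL and exposed 96 h to various ligand concentrations, with 0.7% ethanol as control. Cells then counted; mean ± SEM.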

[2] = tested on: HL-60; assay: Induction of cell differentiation in human HL60 cells assessed as CD11c and CD14 expression at 0.1 nM after 96 hrs relative to untreated control; assay type: functional
Method in brief: (§2)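 HL60 cells plated at 4 × 10^5 cells/mL in RPMI/10% FCS at 37 °C and treated 96 h, with 0.7% ethanol control. Stained with PE-anti-CD11c and FITC-anti-CD14, and Topro-3 added to exclude dead cells. Flow cytometry counted the CD11c/CD14 double-positive subpopulation. Representative of three experiments.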

[3] = molecular target: T1, Vitamin D3 receptor (Homo sapiens) (UniProt P11473); assay: Binding affinity to human VDR ligand binding domain assessed as SRC1 peptide binding dissociation constant by fluorescence anisotrophy relative to 1-alpha,25(OH)(2)D(3)
T1 sequence (whole entry): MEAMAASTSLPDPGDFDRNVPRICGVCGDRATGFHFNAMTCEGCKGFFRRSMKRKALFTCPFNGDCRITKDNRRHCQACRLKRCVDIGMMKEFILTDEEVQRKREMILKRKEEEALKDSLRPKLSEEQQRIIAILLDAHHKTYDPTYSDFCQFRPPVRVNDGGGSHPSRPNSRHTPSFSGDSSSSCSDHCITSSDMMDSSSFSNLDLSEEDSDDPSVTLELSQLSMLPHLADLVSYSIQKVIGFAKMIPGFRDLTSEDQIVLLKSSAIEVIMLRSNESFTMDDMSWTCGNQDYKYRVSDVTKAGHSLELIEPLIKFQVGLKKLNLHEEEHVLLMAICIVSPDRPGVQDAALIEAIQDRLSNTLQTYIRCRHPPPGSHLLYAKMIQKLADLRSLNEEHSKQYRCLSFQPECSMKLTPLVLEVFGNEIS
Method in brief: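 Steady-state fluorescence anisotropy at 20 °C. Kd obtained from anisotropy values of free peptide, peptide at each protein concentration and plateau. Representative of three experiments.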

[4] = molecular target: T1, Vitamin D3 receptor (Homo sapiens); assay: Agonist activity at GAL4 tagged human VDR ligand binding domain expressed in MCF7 cells assessed as receptor transactivation at 0.1 nM by luciferase reporter gene assay relative to 2alpha-methyl-(20S,23S)-epoxymethano-1 alpha,25-dihydroxyvitamin D(3); assay type: cell-based
Method in brief: (§3)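 Gal4 DBD fused to human VDR LBD (90-427). MCF-7 cells seeded at 10^5 per well and grown overnight in phenol red-free DMEM with 10% charcoal-treated FCS and insulin. Transfected (jetPEI) with Gal4-VDR, ptk-LUC reporter and β-galactosidase plasmid. Ligand or solvent added 10 h later in phenol red-free DMEM/10% FCS. Luciferase read 24 h after stimulation and normalized to β-galactosidase. Triplicates, at least three experiments.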

[5] = tested on: Mus musculus; assay: Toxicity in C57BL/6J mouse assessed as increase in serum calcium level at 0.1 ug/kg, ip administered every 2 days for 3 weeks; assay type: organism-based; details: in vivo, 0.0001 mg/kg
Method in brief: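 Male C57BL/6J mice, 6-7 weeks old, 6-7 per group. Ligand in sesame oil given ip at 0.1 μg/kg every second day for 3 weeks; vehicle controls received sesame oil. Serum calcium measured weekly after a 3 h fast, by clinical analyzer kit. Mean ± SEM.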

[6] = molecular target: T1, Vitamin D3 receptor (Homo sapiens); assay: Agonist activity at GAL4 tagged human VDR ligand binding domain expressed in MCF7 cells assessed as receptor transactivation at 1 nM by luciferase reporter gene assay relative to 2alpha-methyl-(20S,23S)-epoxymethano-1 alpha,25-dihydroxyvitamin D(3); assay type: cell-based; method in brief: as §3
[7] = molecular target: T1, Vitamin D3 receptor (Homo sapiens); assay: Agonist activity at GAL4 tagged human VDR ligand binding domain expressed in MCF7 cells assessed as receptor transactivation at 5 nM by luciferase reporter gene assay relative to 2alpha-methyl-(20S,23S)-epoxymethano-1 alpha,25-dihydroxyvitamin D(3); assay type: cell-based; method in brief: as §3
[8] = tested on: HL-60; assay: Induction of cell differentiation in human HL60 cells assessed as CD11c and CD14 expression after 96 hrs; assay type: functional, cell-based; method in brief: as §2
[9] = tested on: HL-60; assay: Antiproliferative activity against human HL60 cells after 96 hrs; assay type: functional, cell-based; method in brief: as §1
[10] = molecular target: T1, Vitamin D3 receptor (Homo sapiens); assay: Agonist activity at GAL4 tagged human VDR ligand binding domain expressed in MCF7 cells assessed as receptor transactivation at 0.1 nM by luciferase reporter gene assay relative to 1-alpha,25(OH)(2)D(3); assay type: cell-based; method in brief: as §3
[11] = molecular target: T1, Vitamin D3 receptor (Homo sapiens); assay: Agonist activity at GAL4 tagged human VDR ligand binding domain expressed in MCF7 cells assessed as receptor transactivation at 0.1 nM by luciferase reporter gene assay relative to (20S,23S)-epoxymethano-1 alpha,25-dihydroxyvitamin D(3); assay type: cell-based; method in brief: as §3
[12] = molecular target: T1, Vitamin D3 receptor (Homo sapiens); assay: Agonist activity at GAL4 tagged human VDR ligand binding domain expressed in MCF7 cells assessed as receptor transactivation at 5 nM by luciferase reporter gene assay relative to 1-alpha,25(OH)(2)D(3); assay type: cell-based; method in brief: as §3

Compound | Activity [1] | Activity [2] | fold change (FC) [3] | Activity [4] [%] | Activity [5] | Activity [6] [%] | Activity [7] [%] | Activity [8] | Activity [9] | fold change (FC) [10] | fold change (FC) [11] | fold change (FC) [2] | Activity [12]
C=C1/C(=C\C=C2/CCC[C@]3(C)[C@@H]([C@H](C)CCCC(C)(C)O)CC[C@@H]23)C[C@@H](O)C[C@@H]1O | inactive | inactive | – | – | – | – | – | – | – | – | – | – | –
C=C1/C(=C\C=C2/CCC[C@]3(C)[C@@H]([C@@H]4C[C@@H](CC(C)(C)O)CO4)CC[C@@H]23)C[C@@H](O)C[C@@H]1O | inactive | inactive | 0.9 | 26 | Toxic | 42 | 73 | – | – | – | – | – | –
C=C1/C(=C\C=C2/CCC[C@]3(C)[C@@H]([C@@H]4C[C@H](CC(C)(C)O)CO4)CC[C@@H]23)C[C@@H](O)[C@H](C)[C@@H]1O | inactive | inactive | 3.2 | – | Non-toxic | – | – | Dose-dependent effect | Dose-dependent effect | – | – | – | –
C=C1/C(=C\C=C2/CCC[C@]3(C)[C@@H]([C@@H]4C[C@H](CC(C)(C)O)CO4)CC[C@@H]23)C[C@@H](O)C[C@@H]1O | inactive | inactive | 1.7 | – | – | – | – | Dose-dependent effect | Dose-dependent effect | – | – | – | –
C=C1/C(=C\C=C2/CCC[C@]3(C)[C@@H]([C@@H]4C[C@@H](CC(C)(C)O)CO4)CC[C@@H]23)C[C@@H](O)[C@H](C)[C@@H]1O | Active | Active | 1.3 | – | Toxic | – | – | – | – | 13 | 3.8 | 10 | Active
